High-throughput results as filed in PubChem.
TRPN1 ag: zebrafish TRPN1 channel agonists, primary screen, cell-based, HEK293, calcium fluorescence; transient receptor potential cation channel N1 (TRPN1/NompC), Danio rerio; HEK293 zebrafish TRPN1-YFP, Fluo-8 calcium fluorescence; 100% = response to 87 µM carbachol; activation, % at 3 µM; 220,000 tested, 0.18% active;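 active = activation above its plate's cutoff, the mean activation of test wells on that plate plus 3 SD, cut at about 19% in these data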;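 note: 0% = DMSO alone and 100% = 87 µM carbachol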
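Material: zebrafish TRPN1-YFP in HEK293 cells; Doses: single test compound dose, 3 µM nominal, 0.3% DMSO; Timing: dye loading 1 h at 37 °C, then 30 min room temperature; Technique: intracellular calcium fluorescence with Fluo-8; Benchmarks: high carbachol 87 µM, low DMSO alone.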
GPR7 antag: GPR7 receptor antagonists, primary screen, cell-based, fluorescence, single concentration; Neuropeptides B/W receptor type 1 (Homo sapiens), P48145; GPR7-expressing cells, fluorescence antagonist assay; inhibition, % at 4.4 µM; 290,000 tested, 1.1% active; AID 1861, 2009; in the data active = inhibition above about 16%, passing the limit was not always enough;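 note: cells stimulated with the agonist NPW; 0% = agonist with vehicle and 100% = vehicle without agonist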
CRFR2-BP antag: antagonists of CRF-BP/CRF-R2 complex, primary screen, cell-based, HEK293, calcium dye fluorescence, uHTS | CRF-induced calcium fluorescence | inhibition, % at 11.8 µM | 350,000 tested, 0.59% active | AID 588475, 2011;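 active = inhibition of the ligand-induced calcium signal above about 50% at the single tested concentration, limit read from the data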
CRFBP-R2 agonist: agonists of CRF-BP/CRF-R2 complex, primary screen, cell-based, HEK293, calcium dye fluorescence, uHTS | calcium dye fluorescence (FLIPR); percent of saturating CRF peptide response | AID 588473, 2011 | 350,000 tested, 0.46% active | activation, % at 13.2 µM | CRF-binding protein / CRF receptor 2 complex (human);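 active = activation of at least 50%, plus an integration ratio under a set limit after plate pattern correction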;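 note: plate controls were neutral control wells without compound for no effect and CRF at EC100 for full effect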
TRPML3 agonist: human TRPML3 channel agonists, primary screen, cell-based, HEK293 TRPML3-YFP, Fluo-8 calcium fluorescence, 3 µM; activation, % at 3 µM; Mucolipin-3 (Homo sapiens), Q8TDD5; 220,000 tested, 0.29% active; AID 1448, 2008; 100% = the carbachol control signal;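 active = activation above its plate's cutoff, the mean activation of the plate's test wells plus 3 SD, cut at about 12% in these data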;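 note: 0% = DMSO only wells and 100% = carbachol wells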
Target sequence (Q8TDD5 whole entry, looked up): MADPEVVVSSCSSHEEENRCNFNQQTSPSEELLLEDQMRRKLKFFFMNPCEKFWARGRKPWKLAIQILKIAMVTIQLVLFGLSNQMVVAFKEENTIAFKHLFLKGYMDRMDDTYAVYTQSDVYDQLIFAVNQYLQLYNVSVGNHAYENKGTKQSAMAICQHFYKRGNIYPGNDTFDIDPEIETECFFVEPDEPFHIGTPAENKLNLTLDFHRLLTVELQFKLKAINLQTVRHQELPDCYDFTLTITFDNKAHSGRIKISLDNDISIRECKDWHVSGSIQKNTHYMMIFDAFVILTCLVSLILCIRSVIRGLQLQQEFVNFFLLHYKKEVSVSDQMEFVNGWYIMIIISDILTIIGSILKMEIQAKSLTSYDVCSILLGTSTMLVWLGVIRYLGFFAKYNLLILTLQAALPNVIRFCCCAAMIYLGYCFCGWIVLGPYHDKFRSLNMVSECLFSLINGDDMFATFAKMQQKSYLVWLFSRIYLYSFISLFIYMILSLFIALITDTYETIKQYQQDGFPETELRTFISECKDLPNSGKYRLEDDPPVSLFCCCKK
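Test system: TRPML3-YFP stable HEK293 cells. Doses: single point at 3 µM. Incubation: dye loading 1 h 37 °C then 30 min ambient, 125 s read. Signal: Fluo-8 calcium dye fluorescence, ex 470-495, em 515-575 nm. Measure: percent activation from peak-to-basal fluorescence ratio, scaled between DMSO and carbachol.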
GPR7 antag conf: GPR7 receptor antagonists, confirmation, cell-based, fluorescence, single concentration. 2,400 tested, 52% active. GPR7-expressing cells, calcium fluorescence antagonist mode. shares compounds with GPR7 antag. inhibition, % at 4.4 µM; in the data active = inhibition above about 24%;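 note: stimulated with the GPR7 agonist NPW; 0% = agonist plus vehicle and 100% = vehicle alone without agonist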
MCHR1 antag: MCHR1 antagonists in cells, counter-screen for GPR7 antagonist project, cell-based, fluorescence, human. shares compounds with GPR7 antag. MCHR1-expressing cells, fluorescence antagonist assay. inhibition, % at 4.4 µM. 2,400 tested, 62% active. AID 2148, 2009; in the data active = inhibition above about 22%;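 note: 0% = vehicle with agonist and 100% = vehicle without agonist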
Numbers without * were called inactive; x = not tested or not shown. This is a sample that favours compounds with a hit; in the whole collection about 2% have one here.

SMILES	TRPN1 ag	GPR7 antag	CRFR2-BP antag	CRFBP-R2 agonist	TRPML3 agonist	GPR7 antag conf	MCHR1 antag
CCN(CC)c1ccc2cc(/C(N)=N/NC(=O)c3cccs3)c(=O)oc2c1	10.9	-5.0	x	x	4.6	x	x
O=C(CSc1ccc2c(c1)OCCO2)NCC1CCCO1 (configuration not stated)	-1.1	27.0*	-4.0	-0.8	0.1	-1.0	-1.3
COc1ccc(NS(=O)(=O)c2cccc(C(=O)N/N=C(\C)c3cccnc3)c2)cc1	x	x	-4.7	0.6	x	x	x
CCCCN(CC(=O)Nc1c(C)cccc1CC)C(=O)SCC	-1.6	35.6*	-37.6	-0.1	-0.2	38.9*	29.6*
COc1ccc(NS(=O)(=O)c2ccc(C(=O)N(C)Cc3ccc(C)o3)cc2)cc1	x	x	-21.5	9.2	x	x	x
O=C(c1cccc(S(=O)(=O)NCc2ccc3c(c2)OCO3)c1)N1CCCC1	x	x	10.0	2.5	x	x	x
Cc1ccc(-n2nnnc2SCC(=O)Nc2ccc3c(c2)OCCO3)cc1C	0.2	21.4*	-21.7	1.7	0.9	9.4	5.2
CCC(=O)N1N=C(c2cccs2)CC1c1ccco1 (configuration not stated)	-1.9	7.6	11.9	0.0	-0.5	x	x
COc1cc(CNC2CCCC2)cc(Cl)c1OCc1ccccc1Cl	0.4	8.7	-67.6	-1.3	0.4	x	x
COCCSc1ccccc1C(=O)Nc1ccncc1	0.4	57.0*	5.0	1.0	0.7	-9.0	-12.4
O=C(Nc1ccccc1)Nc1ccc(Cl)c([N+](=O)[O-])c1	14.7	26.1*	9.5	5.3	9.2	58.5*	64.6*
CC(C)Oc1ccc(C(=O)NNC(=O)c2ccccc2C(=O)O)cc1	0.6	-5.0	-13.3	0.5	-0.6	x	x
CCCCN(C)CC(O)Cn1cc(/C=C/C(=O)c2ccc(OCC)cc2)c2ccccc21 (configuration not stated)	x	32.3*	x	x	x	35.8*	55.1*
CCCCN1C(=O)C(NC(C)=O)c2cc(Br)ccc21 (configuration not stated)	-0.7	52.6*	-2.9	0.7	-0.2	26.1*	19.3
COc1ccc(CNCC(O)(c2ccc(Cl)cc2)c2ccc(Cl)cc2)cc1	-0.3	31.3*	-53.8	7.6	0.6	38.9*	55.6*
CCOC(=O)Oc1ccc2oc(=O)cc(C)c2c1	-0.6	-6.4	12.9	0.2	0.7	x	x
COc1ccc(Nc2sc(C(=O)c3ccc(Cl)cc3)c(N)c2C(=O)Nc2ccccc2OC)cc1	12.0	71.2*	-50.5	31.1	11.0	92.9*	99.7*
N=c1n(CCN2CCCCC2)c2ccccc2n1CC(O)c1cccc(Br)c1 (configuration not stated)	0.0	24.6*	-4.9	-0.1	0.1	48.1*	43.3*
O=C(c1cc(-c2ccccc2Cl)on1)N1CCCC1	x	26.8*	3.3	0.9	x	17.2	7.3
Cc1nc(C)c(-c2ccc(SCC(=O)Nc3cccc(Cl)c3)nn2)s1	x	33.2*	10.4	2.8	x	47.9*	66.6*
O=C(CN1CC(c2ccccc2)CC1=O)OCc1cccc(Br)c1 (configuration not stated)	-2.5	4.9	26.3	-2.7	-0.5	x	x
Cc1cc(=O)oc2ccc(OCC(=O)N(Cc3ccc(F)cc3)Cc3ccco3)cc12	0.5	34.1*	10.1	1.6	0.1	37.9*	68.4*
C#CCOCCOCCOCCNc1nc(N2CCN(C(=O)[C@H](Cc3ccc(O)cc3)n3cc([C@@H](N)CC(C)C)nn3)CC2)nc(N2CCN(C(=O)[C@H](Cc3ccc(O)cc3)n3cc([C@@H](N)CC(C)C)nn3)CC2)n1	-1.4	31.2*	x	x	-0.2	-6.8	5.2
COc1cc(/C=C/c2nc(-c3ccccc3O)n[nH]2)cc(OC)c1OC	0.4	21.7*	1.7	-3.7	1.0	32.6*	56.7*
COc1ccc(N(C)S(=O)(=O)c2ccc(Cl)c(C(=O)NCCc3ccc(Cl)cc3)c2)cc1	-2.2	44.8*	8.3	3.2	1.2	48.2*	49.6*
SMILES	TRPN1 ag	GPR7 antag	CRFR2-BP antag	CRFBP-R2 agonist	TRPML3 agonist	GPR7 antag conf	MCHR1 antag
Cc1nn(-c2ccccc2)c(N)c1Sc1ccc([N+](=O)[O-])cc1	-2.4	22.9*	57.6*	-0.6	0.0	33.0*	54.7*
CCCCN1/C(=C/c2ccc3ccccc3[n+]2CC)Sc2ccccc21	52.5*	84.6*	-138.2	128.1*	21.0*	81.2*	78.8*
Clc1ccc(CSc2nnc(-c3c[nH]c4ccccc34)o2)cc1	-0.5	-3.1	2.6	3.4	0.9	x	x
Cc1ccc(NC(=O)CSc2nn(-c3ccccc3)c(=S)s2)cc1S(=O)(=O)N(C)C	-0.4	21.4*	-9.8	3.6	1.4	56.1*	68.0*
CCc1cccc(N(C(=O)c2csnn2)C(C(=O)NC2CCCCC2)c2cccnc2)c1 (configuration not stated)	x	-8.4	-4.4	0.6	x	x	x
Cc1ccc(NC(=O)CN(C)C2CCCCC2)cc1Cl	x	25.2*	-14.4	0.1	x	20.7	24.2*
COc1cc(/C=C2/SC(=O)NC2=O)ccc1OC(=O)c1ccco1	x	3.2	15.1	-1.9	x	x	x
Cc1ccccc1Nc1nc(N)nc(COC(=O)c2ccccc2)n1	-1.4	-11.0	-3.0	0.3	-0.1	x	x
CSc1nc2ccccc2n1CC(=O)Nc1cc(C(F)(F)F)ccc1N1CCOCC1	-1.2	36.5*	32.9	-0.9	0.5	38.3*	25.8*
CC(C)NC(=O)N(C)C[C@@H]1OCc2cnnn2CCCC(=O)N([C@H](C)CO)C[C@@H]1C	x	x	-14.7	5.6	x	x	x
Cc1ccccc1-n1ccnc1SCC(=O)NCC1CCCO1 (configuration not stated)	x	26.4*	7.5	0.0	x	-8.5	3.4
N=c1c2c(-c3ccccc3)c(-c3ccccc3)n(Cc3ccco3)c2ncn1Cc1ccccc1	-0.2	23.9*	-6.1	1.2	0.5	57.6*	92.4*
Cc1cc(C)n2nc(C(=O)OCC(=O)N(Cc3ccccc3)C(C)C)nc2n1	x	x	12.7	-0.6	x	x	x
CCCCn1c(NS(=O)(=O)c2ccccc2)c(S(=O)(=O)c2ccc(C)cc2)c2nc3ccccc3nc21	0.3	31.1*	-40.2	-2.2	0.6	35.3*	41.4*
CCc1cc(=O)oc2cc(C)cc(OCC(=O)C(C)(C)C)c12	-3.1	-9.3	-14.5	-9.0	-1.9	x	x
